For data set [1], the system named is Jurkat (Human Acute T-cell leukemia). In words: cells. It is filed as cell-based. Particulars: read-out: IC50 Jurkat.
Data set [2] concerns PC3 (Human prostate adenocarcinoma). In words: LDH assay cytotoxicity, PC3. It is filed as cell-based.
Data set [3] deals with HepG2 (Human hepatocyte cancer cell line). In words: LDH assay cytotoxicity, HepG2. It is filed as cell-based. Conditions: HepG2, read-out: IC50 HepG2.
Data set [4] concerns HL60 (Human promylocyteic leukemia). In words: LDH assay cytotoxicity, HL60. In kind it is cell-based. Particulars: HL-60, read-out: IC50 HL60.
The test system of data set [5] is K562 (Human chronic myelogenom leukemia). In words: LDH assay cytotoxicity, K562. It is filed as cell-based. Conditions: K562, read-out: IC50 K562.
In data set [6] the test system is HT29 (Human colon carcinoma). As to the kind of experiment: LDH assay cytotoxicity, HT29. It is filed as cell-based. Conditions: HT-29, read-out: IC50 HT29.
Data set [7] deals with HUVEC (Human umbilical vein endothelial cell). In words: LDH assay cytotoxicity, HUVEC. In kind it is cell-based. Conditions: read-out: IC50 HUVEC.
The subject of data set [8] is Hela (Human cervix carcinoma). As to the kind of experiment: LDH assay cytotoxicity, Hela. It is filed as cell-based. Particulars: read-out: IC50 Hela.
Data set [9] relates to leukemia cell lines (HL60, K562 and Jurkat). As to the kind of experiment: Trypan blue exclusion, leukemia cell lines. Particulars: 48 h; compared with structural isomer A; Figures 7-9. It is filed as cell-based, Human.
The test system of data set [10] is cancer cell lines (PC3, HT29, Hela, HL60, Jurkat, K562, MCF7, HepG2). As to the kind of experiment: LDH assay cytotoxicity, span over the eight cancer cell lines. Particulars: Homo sapiens, read-out: IC50 on cancer cell lines (range over the eight lines). It is filed as cell-based. The gist of the method: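 Cells grown in DMEM with 10% FBS and penicillin/streptomycin at 37°C, 5% CO2. Test compound at 1, 5, 10, 25, 50 and 100 μM for 24 and 48 h. Medium transferred and mixed with LDH reagent plus catalyst (1:45), 30 min in the dark at room temperature. Absorbance read at 490 nm with 630 nm background subtraction. Cell-free medium served as negative control.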

Data set [11] deals with PC3 (Human prostate adenocarcinoma). In words: Trypan blue exclusion, PC3. It is filed as cell-based. Particulars: 48 h; Figure 4. In a few lines: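 Cells kept in DMEM with 10% FBS and antibiotics at 37°C, 5% CO2. About 0.75 × 10^5 cells/mL were seeded in 6-well plates and exposed to test compound at several concentrations for 48 h. Cells were then collected, resuspended in 0.4% trypan blue, and unstained cells counted by inverted microscopy. Percent viability was expressed relative to a temozolomide reference control.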

In data set [12] the test system is MCF7 (Human breast adenocarcinoma). In words: LDH assay cytotoxicity, MCF7. In kind it is cell-based.
[13] abbreviates: Homo sapiens, read-out: IC50 PC3, LDH assay, incubation 24 and 48 h described.

Where two headings read alike, the source gives them in different places.

For orientation: IC50 means the concentration needed to halve the response being measured. For `O=[N+]([O-])c1ccc(N=NNc2cccc(O)c2)cc1` [A, 1-(4-nitrophenyl)-3-(3-hydroxyphenyl)triazene], the IC50 stood at 1200 ± 400 nM in data set [1]; 1240 ± 200 nM in data set [2] (setting [13]); 1120 ± 300 nM in data set [3]; 2300 ± 510 nM in data set [4]; 2100 ± 700 nM in data set [5]; 2820 ± 490 nM in data set [6]. In addition, the 50% inhibitory concentration (IC50) in data set [7] stood at 4400 ± 1310 nM; in [8], 8870 ± 2100 nM.

Consider `O=[N+]([O-])c1ccc(N=NNc2ccccc2O)cc1` [B, 1-(4-nitrophenyl)-3-(2-hydroxyphenyl)triazene], for which the 50% inhibitory concentration (IC50) in [1] stood at 1050 ± 980 nM; in data set [2] (setting [13]) it was 3290 ± 1300 nM; in data set [3], 1890 ± 780 nM; in [4], 1360 ± 340 nM; in [5], 1130 ± 670 nM; in data set [6], 3370 ± 1650 nM. Moreover, the 50% inhibitory concentration (IC50) in data set [7] was determined as 3220 ± 1100 nM; in data set [8], 4200 ± 1400 nM. For the same compound, in data set [9], the “effectiveness on leukemia cell lines (HL60, K562 and Jurkat) by trypan blue exclusion” value is given as “more effective”.

`CCOc1ccccc1N=NNc1ccccc1OCC` [C, 1,3-bis(2-ethoxyphenyl)triazene]: the IC50 in [10] was 560 to 3330 nM; in data set [1], 1690 ± 1020 nM; in data set [2] (setting [13]) it was 590 nM; in data set [2] (read-out: IC50 PC3, LDH assay, incubation 24 and 48 h described) it was 560 ± 200 nM; in [3], 3330 ± 1300 nM; in [4], 2620 ± 960 nM. Further, the IC50 in data set [5] turned out to be 1660 ± 800 nM; in data set [6] it was 2550 ± 1330 nM; in [7], 12600 ± 2800 nM; in data set [12] (read-out: IC50 MCF7, LDH assay, incubation 24 and 48 h described), 590 ± 120 nM; in data set [8], 2540 ± 1200 nM. For the same compound, the “cytotoxic activity on PC3 by trypan blue exclusion” value in [11] was “high”.

`N#Cc1ccccc1N=NNc1ccccc1C#N` [D, 1,3-bis (2-cyanophenyl) triazene]: the half-maximal inhibitory concentration (IC50) in data set [1] came out at 1440 ± 710 nM; in [2] (setting [13]) it was 1040 ± 110 nM; in data set [3], 1490 ± 420 nM; in data set [4] it was 1340 ± 440 nM; in [5], 1040 ± 380 nM; in [6], 2030 ± 1050 nM. Also, the 50% inhibitory concentration (IC50) in data set [7] was determined as 1140 ± 400 nM; in data set [8], 2390 ± 1350 nM.

Regarding `O=[N+]([O-])c1ccc(N=NNCCO)cc1` [E, 1-(4-nitrophenyl)-3-(2-hydroxyethyl)triazene], the IC50 is 3000 to 15500 nM in [10]; 4500 ± 1670 nM in data set [1]; 3000 ± 1010 nM in data set [2] (setting [13]); 4200 ± 1200 nM in data set [3]; 2810 ± 990 nM in [4]; 9870 ± 2080 nM in data set [5]. Further, the IC50 is 8250 ± 2200 nM in [6], 5050 ± 1800 nM in [7] and 15500 ± 3010 nM in data set [8].

As for `COc1ccccc1N=NNc1ccccc1OC` [F, 1,3-Bis(2-methoxyphenyl)triazene], the IC50 in data set [1] amounted to 1610 ± 900 nM; in data set [2] (setting [13]), 7000 ± 2200 nM; in [3] it was 1450 ± 650 nM; in data set [4] it was 1300 ± 500 nM; in [5], 1660 ± 490 nM; in data set [6], 2260 ± 1520 nM. Further, the half-maximal inhibitory concentration (IC50) was found to be 4590 ± 1760 nM in [7] and 6850 ± 2800 nM in [8].

On to `c1ccc(N=NNc2ccccc2)cc1` [G, 1,3-diphenyltriazene], for which the half-maximal inhibitory concentration (IC50) in [1] turned out to be 5530 ± 1440 nM; in data set [2] (Homo sapiens, read-out: IC50 PC3) it was 4130 ± 1800 nM; in data set [3], 3940 ± 1450 nM; in [4] it was 3400 ± 1960 nM; in data set [5] it was 6330 ± 2410 nM; in [6], 9400 ± 2300 nM. Moreover, the IC50 in data set [7] came to 7430 ± 2100 nM; in data set [12] (Homo sapiens, MCF7, read-out: IC50 MCF7) it was 1570 ± 340 nM; in data set [8], 4880 ± 1500 nM.

`Cn1nnc2c(C(N)=O)ncn2c1=O` [TMZ, Temozolomide, reference compound]: the half-maximal inhibitory concentration (IC50) in [1] came to 2070 ± 1340 nM; in [2] (setting [13]), 1390 ± 690 nM; in [3], 2590 ± 1300 nM; in data set [4], 3540 ± 1560 nM; in data set [5], 3820 ± 1600 nM; in [6] it was 17200 ± 3200 nM. Moreover, the 50% inhibitory concentration (IC50) in data set [7] came to 4850 ± 1780 nM; in data set [8] it was 8880 ± 2200 nM.

The values above are taken from PMC3920694 (Iranian Journal of Pharmaceutical Research : IJPR, 2013).
